Data on 6 molecules can be found in ChEMBL document CHEMBL5126677, “Covalent Modification of the JH2 Domain of Janus Kinase 2” (ACS Med Chem Lett, 2022).

The target of test [1] is T1, Tyrosine-protein kinase JAK2 (Homo sapiens, UniProt O60674). The test can be described thus: Binding affinity to wild type JAK2 JH2 (unknown origin) expressed in baculovirus infected Sf9 insect cells incubated for 30 mins by competitive fluorescence polarization assay. Summed up:
(§1)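 JAK2 JH2 domain Kd from a competitive fluorescence polarization tracer-displacement assay, with readings after 30 min and after 20 h incubation. The negative control was tracer in buffer. The positive control used enough protein to bind all tracer, at the same protein concentration used across the assays.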

The species named for test [2] is Homo sapiens. The test can be described thus: Selectivity ratio of Kd for wild type JAK2 JH2 (unknown origin) expressed in baculovirus infected Sf9 insect cells incubated for 30 mins to Kd for wild type JAK2 JH2 (unknown origin) expressed in baculovirus infected Sf9 insect cells incubated for 20 hrs.
Test [3] concerns the target T1, Tyrosine-protein kinase JAK2. The test can be described thus: Binding affinity to wild type JAK2 JH2 (unknown origin) expressed in baculovirus infected Sf9 insect cells incubated for 20 hrs by competitive fluorescence polarization assay. Summed up:
as §1

The species named for test [4] is Homo sapiens. The test can be described thus: Selectivity ratio of Kd for wild type JAK2 JH1 (unknown origin) expressed in baculovirus infected Sf9 insect cells incubated for 30 mins to Kd for wild type JAK2 JH2 (unknown origin) expressed in baculovirus infected Sf9 insect cells incubated for 30 mins. In short, it runs like this:
(§2)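 Selectivity is the ratio of JH1 Kd to JH2 Kd, both from the same competitive fluorescence polarization assay. JH2 Kd was taken at the 30 min or 20 h incubation. Controls were tracer in buffer (negative) and saturating protein at the common protein concentration (positive).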

For test [5], the target named is T1, Tyrosine-protein kinase JAK2. The test is described as follows: Binding affinity to wild type JAK2 JH1 (unknown origin) expressed in baculovirus infected Sf9 insect cells incubated for 30 mins by competitive fluorescence polarization assay.
The species named for test [6] is Homo sapiens. The test can be described thus: Selectivity ratio of Kd for wild type JAK2 JH1 (unknown origin) expressed in baculovirus infected Sf9 insect cells incubated for 30 mins to Kd for wild type JAK2 JH2 (unknown origin) expressed in baculovirus infected Sf9 insect cells incubated for 20 hrs. Summed up: as §2

T1 sequence (O60674 whole entry, the tested form may be a part): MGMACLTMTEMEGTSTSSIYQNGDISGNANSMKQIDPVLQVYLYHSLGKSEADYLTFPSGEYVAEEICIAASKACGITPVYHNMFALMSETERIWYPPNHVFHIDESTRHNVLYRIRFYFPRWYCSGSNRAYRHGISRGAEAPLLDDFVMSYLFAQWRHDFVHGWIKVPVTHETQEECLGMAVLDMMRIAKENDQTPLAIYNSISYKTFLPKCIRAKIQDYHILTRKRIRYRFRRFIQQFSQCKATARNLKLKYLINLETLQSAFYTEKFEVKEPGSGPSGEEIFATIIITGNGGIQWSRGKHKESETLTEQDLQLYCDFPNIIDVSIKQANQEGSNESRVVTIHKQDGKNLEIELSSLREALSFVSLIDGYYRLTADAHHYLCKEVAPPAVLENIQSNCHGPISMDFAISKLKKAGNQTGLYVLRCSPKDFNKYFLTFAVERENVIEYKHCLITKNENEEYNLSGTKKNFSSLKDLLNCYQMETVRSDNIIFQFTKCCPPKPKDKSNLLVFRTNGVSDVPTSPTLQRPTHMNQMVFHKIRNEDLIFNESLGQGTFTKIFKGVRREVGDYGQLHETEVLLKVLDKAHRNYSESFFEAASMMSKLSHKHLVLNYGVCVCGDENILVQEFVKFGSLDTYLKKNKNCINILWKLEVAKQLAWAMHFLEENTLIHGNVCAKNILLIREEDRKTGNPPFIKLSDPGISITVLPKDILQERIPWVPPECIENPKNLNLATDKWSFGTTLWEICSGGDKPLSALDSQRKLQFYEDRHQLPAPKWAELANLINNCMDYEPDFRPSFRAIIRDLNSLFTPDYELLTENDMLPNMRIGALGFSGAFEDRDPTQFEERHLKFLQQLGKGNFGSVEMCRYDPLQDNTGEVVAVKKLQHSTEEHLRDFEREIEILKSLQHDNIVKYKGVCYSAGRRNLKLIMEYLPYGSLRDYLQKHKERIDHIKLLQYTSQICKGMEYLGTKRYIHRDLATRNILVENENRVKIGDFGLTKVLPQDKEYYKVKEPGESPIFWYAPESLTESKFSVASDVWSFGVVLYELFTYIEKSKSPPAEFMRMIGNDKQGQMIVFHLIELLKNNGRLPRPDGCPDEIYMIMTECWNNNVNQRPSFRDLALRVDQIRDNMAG

`C/C=C/C(=O)NCCc1ccc(F)c(C(=O)n2nc(Nc3ccc(C(=O)NC)cc3)nc2N)c1F`: the Kd in test [1] turned out to be 578 nM; in test [3], 565 nM. Further, the Selectivity ratio in the test filed under Homo sapiens [2] worked out at 1.

With `CNC(=O)c1ccc(Nc2nc(N)n(C(=O)c3c(F)cccc3F)n2)cc1`, the dissociation constant Kd in test [1] is 171 nM; in test [3], 263 nM. Also, the Selectivity ratio in the test listed under Homo sapiens [2] was 0.65.

For the molecule `C=CC(=O)NCc1ccc(F)c(C(=O)n2nc(Nc3ccc(C(=O)NC)cc3)nc2N)c1F`, the Kd in test [1] amounted to 1250 nM; in test [3] it was 800 nM. In the test listed under Homo sapiens [2], the Selectivity ratio is 1.6.

For `C=CC(=O)NCCc1cc(F)c(C(=O)n2nc(Nc3ccc(C(=O)NC)cc3)nc2N)c(F)c1`, the Selectivity ratio came to 3.4 in the test listed under Homo sapiens [4], 3.2 in the test listed under Homo sapiens [2] and 11.1 in the test listed under Homo sapiens [6]. Also, the Kd in test [5] amounted to 830 nM; in test [1] it was 242 nM; in test [3], 75 nM.

`C=CC(=O)NCCc1ccc(F)c(C(=O)n2nc(Nc3ccc(C(=O)NC)cc3)nc2N)c1F`: the results for the Selectivity ratio in the test filed under Homo sapiens [4], in the test listed under Homo sapiens [2] and in the test listed under Homo sapiens [6] were 2.3, 5.1 and 11.6, respectively. In addition, the Kd in test [5] is 1280 nM; in test [1] it was 556 nM; in test [3], 110 nM.

For the molecule `C=CC(=O)NCCOc1ccc(F)c(C(=O)n2nc(Nc3ccc(C(=O)NC)cc3)nc2N)c1F`, the Selectivity ratio was determined as 7.1 in the test listed under Homo sapiens [4], 4 in the test listed under Homo sapiens [2] and 28.4 in the test filed under Homo sapiens [6]. For the same molecule, the equilibrium dissociation constant (Kd) in test [5] amounted to 4370 nM; in test [1], 617 nM; in test [3] it was 154 nM.
